Experimental data from ChEMBL document CHEMBL5705888, “Substrate specificity and inhibitors of LRRK2, a protein kinase mutated in Parkinson's disease” (Biochem J, 2009).

Columns and labels:
[1] = biological target: T1, Serine/threonine-protein kinase TBK1 (Homo sapiens) (UniProt Q9UHD2); assay: Inhibition of TBK1 (unknown origin) at 10 uM incubated for 30 mins in presence of [gamma-33P]ATP by multidrop micro reagent based assay relative to control; values are per cent of control
T1 sequence (whole entry): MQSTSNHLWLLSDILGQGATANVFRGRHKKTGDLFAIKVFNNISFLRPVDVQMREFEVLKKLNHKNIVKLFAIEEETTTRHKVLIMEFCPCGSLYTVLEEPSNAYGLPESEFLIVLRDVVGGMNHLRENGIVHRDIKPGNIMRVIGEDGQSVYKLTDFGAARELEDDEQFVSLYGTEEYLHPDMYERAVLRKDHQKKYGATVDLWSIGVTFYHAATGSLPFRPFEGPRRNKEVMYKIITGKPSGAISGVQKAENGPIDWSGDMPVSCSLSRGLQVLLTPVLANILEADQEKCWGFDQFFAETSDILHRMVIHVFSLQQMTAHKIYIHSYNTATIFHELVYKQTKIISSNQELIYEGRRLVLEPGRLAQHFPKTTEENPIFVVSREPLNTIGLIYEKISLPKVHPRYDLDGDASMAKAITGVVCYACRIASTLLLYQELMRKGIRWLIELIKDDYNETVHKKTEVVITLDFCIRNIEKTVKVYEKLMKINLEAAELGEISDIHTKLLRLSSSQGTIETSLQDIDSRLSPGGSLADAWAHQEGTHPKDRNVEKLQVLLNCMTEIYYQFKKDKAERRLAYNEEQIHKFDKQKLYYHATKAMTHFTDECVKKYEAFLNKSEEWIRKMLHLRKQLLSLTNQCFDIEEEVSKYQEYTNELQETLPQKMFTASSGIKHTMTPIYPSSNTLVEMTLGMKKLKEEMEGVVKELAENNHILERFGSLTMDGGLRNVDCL

[2] = biological target: T2, Dual specificity protein kinase TTK (Homo sapiens) (UniProt P33981); assay: Inhibition of TTK (unknown origin) at 10 uM incubated for 30 mins in presence of [gamma-33P]ATP by multidrop micro reagent based assay relative to control
T2 sequence (whole entry): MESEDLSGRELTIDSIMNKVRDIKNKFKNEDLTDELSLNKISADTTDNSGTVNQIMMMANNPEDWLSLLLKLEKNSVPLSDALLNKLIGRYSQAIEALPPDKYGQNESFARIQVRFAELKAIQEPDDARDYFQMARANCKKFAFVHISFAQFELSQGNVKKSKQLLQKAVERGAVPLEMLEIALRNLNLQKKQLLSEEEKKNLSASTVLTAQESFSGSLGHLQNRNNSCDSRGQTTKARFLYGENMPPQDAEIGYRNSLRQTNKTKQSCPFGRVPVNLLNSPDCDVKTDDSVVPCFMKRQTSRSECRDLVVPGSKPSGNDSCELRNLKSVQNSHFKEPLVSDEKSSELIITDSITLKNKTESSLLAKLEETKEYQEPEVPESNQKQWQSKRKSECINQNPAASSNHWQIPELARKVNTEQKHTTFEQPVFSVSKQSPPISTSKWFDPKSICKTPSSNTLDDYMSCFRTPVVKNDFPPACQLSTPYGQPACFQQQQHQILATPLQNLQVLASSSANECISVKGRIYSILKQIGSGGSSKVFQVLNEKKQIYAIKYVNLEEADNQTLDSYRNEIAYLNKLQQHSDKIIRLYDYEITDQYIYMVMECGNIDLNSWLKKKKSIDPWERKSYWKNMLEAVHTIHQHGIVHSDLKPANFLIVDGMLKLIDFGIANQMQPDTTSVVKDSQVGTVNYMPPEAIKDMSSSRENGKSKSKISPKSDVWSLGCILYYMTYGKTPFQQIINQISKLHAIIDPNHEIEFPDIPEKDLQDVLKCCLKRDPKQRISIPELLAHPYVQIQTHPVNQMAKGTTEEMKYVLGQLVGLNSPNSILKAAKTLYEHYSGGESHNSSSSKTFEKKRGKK
How it was run: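 Single-concentration screen across a panel of 85 protein kinases. Activity is expressed as a percentage of control incubations run without inhibitor.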

[3] = biological target: T3, Serine/threonine-protein kinase BRSK2 (Homo sapiens) (UniProt Q8IWQ3); assay: Inhibition of BRSK2 (unknown origin) at 1 uM incubated for 30 mins in presence of [gamma-33P]ATP by multidrop micro reagent based assay relative to control; values are per cent of control
T3 sequence (whole entry): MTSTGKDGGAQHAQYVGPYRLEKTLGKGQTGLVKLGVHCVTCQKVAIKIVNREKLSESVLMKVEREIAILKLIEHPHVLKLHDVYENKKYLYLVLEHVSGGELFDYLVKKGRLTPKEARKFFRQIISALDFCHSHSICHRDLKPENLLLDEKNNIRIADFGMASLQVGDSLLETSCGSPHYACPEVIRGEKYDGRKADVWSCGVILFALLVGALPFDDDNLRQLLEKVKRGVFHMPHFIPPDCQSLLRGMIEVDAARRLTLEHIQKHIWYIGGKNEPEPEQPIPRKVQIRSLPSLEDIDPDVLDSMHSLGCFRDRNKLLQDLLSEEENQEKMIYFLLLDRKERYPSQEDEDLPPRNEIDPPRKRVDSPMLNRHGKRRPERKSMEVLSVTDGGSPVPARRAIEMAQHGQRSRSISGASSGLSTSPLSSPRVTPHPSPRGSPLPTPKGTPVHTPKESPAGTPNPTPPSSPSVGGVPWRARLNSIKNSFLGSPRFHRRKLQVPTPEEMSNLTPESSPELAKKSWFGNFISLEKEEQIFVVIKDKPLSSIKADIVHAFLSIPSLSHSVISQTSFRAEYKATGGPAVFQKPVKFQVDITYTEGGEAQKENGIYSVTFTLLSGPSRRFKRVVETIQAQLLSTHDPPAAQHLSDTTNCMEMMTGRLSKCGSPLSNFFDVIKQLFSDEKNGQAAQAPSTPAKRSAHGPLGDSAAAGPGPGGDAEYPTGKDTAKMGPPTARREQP

Homo sapiens = species on record: Homo sapiens; assay: Inhibition of VEGFR (unknown origin) at 1 uM incubated for 30 mins in presence of [gamma-33P]ATP by multidrop micro reagent based assay relative to control; values are per cent of control

Compound | residual activity [1] [%] | inhibition [2] [%] | residual activity [3] [%] | residual activity (Homo sapiens) [%]
C[C@@H](N)[C@H]1CC[C@H](C(=O)Nc2ccncc2)CC1 | 69 | 73 | – | –
CC1=C(C(=O)Nc2cc3cn[nH]c3cc2F)C(c2ccc(C(F)(F)F)cc2)CC(=O)N1 (stereo not drawn) | – | – | 91 | 117
O=S(=O)(c1cccc2cnccc12)N1CCCNCC1 [FASUDIL] | 110 | 73 | – | –
Cc1cncc2cccc(S(=O)(=O)N3CCCNC[C@@H]3C)c12 | – | – | 17 | 82
